A selection: hits, their analogues and other compounds. The true share with any hit is near 3.5%.
RGS4 inh: human RGS4 inhibition. actives 0.45% (n = 310,000). P49798. AID 463165. B-score at 10 µM. HEK293 M3R/RGS4 inducible, Fluo-4 calcium flux; active compounds read high; triggered by carbachol at its EC20;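 active = B-score, a plate-corrected calcium signal, over three deviations above library mean, with baseline fluorescence within five deviations of library mean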;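 also: RGS4 expression induced by doxycycline in cells with stable M3 receptor; B-score is computed from the integrated fluorescence ratio over baseline after carbachol; higher B-score means a larger calcium signal and so more RGS4 inhibition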
Target sequence (P49798 whole entry, looked up): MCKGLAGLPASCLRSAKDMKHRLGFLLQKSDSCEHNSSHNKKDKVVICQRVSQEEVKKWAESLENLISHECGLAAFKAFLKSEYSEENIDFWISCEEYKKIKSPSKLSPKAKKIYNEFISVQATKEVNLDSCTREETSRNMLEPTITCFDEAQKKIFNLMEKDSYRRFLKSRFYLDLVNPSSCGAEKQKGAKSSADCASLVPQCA
RGS4 act: potentiators or activators of RGS4; HEK293 M3R/inducible RGS4, carbachol calcium flux Fluo4; active compounds read low; B-score at 10 µM; actives 0.92% (n = 310,000);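 active = B-score of the integrated calcium signal more than 4 SD below the library mean, with starting fluorescence not abnormally high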;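 also: negative B-score means reduced calcium response which marks RGS4 activation or potentiation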
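Reagent: ECmax carbachol challenge; Test system: M3R-expressing HEK293 line, RGS4 induced by doxycycline; Schedule: overnight RGS4 induction, 30 min dye load 37 °C, 20 min compound RT; Detection: calcium dye Fluo4 fluorescence; Read-out: Agonist-evoked peak-minus-minimum fluorescence over baseline, integrated ratio, B score.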
MrgX1 allo act: human MrgX1 positive allosteric modulation, primary screen | Q96LB2 | actives 0.63% (n = 310,000) | AID 588675 | MrgX1-HEK293, Fluo-4 calcium flux, FDSS; active compounds read high | B-score at 10 µM;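 active = plate-corrected calcium response at least 3 library SD above typical, normal starting fluorescence, not activating the receptor alone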;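 also: compound read alongside a low EC10 to EC30 dose of BAM8-22 agonist; peak minus trough fluorescence over baseline measured at the second addition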
Target sequence (Q96LB2 whole entry, looked up): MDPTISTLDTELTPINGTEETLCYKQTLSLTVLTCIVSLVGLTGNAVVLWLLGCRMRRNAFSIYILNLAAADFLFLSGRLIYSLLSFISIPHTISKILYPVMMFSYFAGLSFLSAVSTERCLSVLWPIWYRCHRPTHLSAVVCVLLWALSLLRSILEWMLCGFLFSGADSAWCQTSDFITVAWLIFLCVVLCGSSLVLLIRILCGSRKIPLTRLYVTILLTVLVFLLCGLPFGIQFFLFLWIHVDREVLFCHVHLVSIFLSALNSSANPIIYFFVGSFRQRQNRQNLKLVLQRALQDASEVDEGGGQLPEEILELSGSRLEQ
MrgX1 ag: agonists of human MrgX1 receptor; Q96LB2; MrgX1-HEK293 cells, Fluo-4 calcium fluorescence, agonist mode; active compounds read high; B-score at 10 µM; actives 0.44% (n = 310,000);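 active = calcium response B-score plate-corrected fluorescence ratio at least 3 library SD, with starting fluorescence B-score inside 5 SD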
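Test system: HEK293 cells stably expressing human MrgX1 receptor; amount: 15,000 cells per well; doses: compound delivered in addition one of three; times: overnight plating before 1 h dye loading; detection: Fluo-4 NW calcium-flux fluorescence, kinetic read; read-out basis: B-scored fluorescence response ratio; controls: positive and negative controls per plate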
MrgX1 antagonist: blocks BAM8-22 activation of human MrgX1 receptor | Q96LB2 | MRGX1-HEK293 calcium flux, Fluo-4, BAM8-22 antagonism; active compounds read low | B-score at 10 µM | actives 1.3% (n = 310,000) | AID 588676;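 active = calcium-response B-score plate-corrected more than 3 library SD below zero, starting fluorescence within 5 deviations, no agonist response on first addition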;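 also: peak minus trough fluorescence over baseline after final BAM8-22 challenge near maximal dose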
MrgX1 antag conf: human MrgX1 receptor antagonism, re-confirmation screen | shares compounds with MrgX1 antagonist | MrgX1-HEK293, BAM8-22 calcium flux, Fluo-4; active compounds read low | remaining BAM8-22 calcium response % of control (active compounds read low), % at 10 µM | actives 19% (n = 2,300) | AID 602420;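 active = remaining agonist calcium response no higher than 100% minus 3 SD of agonist-only control wells, with starting fluorescence near control levels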;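 also: agonist BAM8-22 given at a near maximal EC90 to ECmax level; peak minus minimum fluorescence divided by baseline after agonist addition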
HEK293 Ca flux: counter-screen for MrgX1 antagonists: effect in parental HEK293 cells. fluorescence ratio F(max-min)/F0 at 10 µM. shares compounds with MrgX1 antagonist. Fluo-4 calcium fluorescence, FDSS. actives 2% (n = 4,000);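 active = duplicate-averaged calcium fluorescence ratio at least three times the standard deviation of buffer wells, a nonspecific response in parental cells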
HEK293 Ca counter: MrgX1 allosteric activator counter-screen hit in parental HEK293 cells | shares compounds with MrgX1 antagonist | parental HEK293 calcium flux, Fluo-4 fluorescence ratio; active compounds read high | fluorescence ratio F(max-min)/F0 at 10 µM | actives 0.4% (n = 4,000);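 active = calcium fluorescence ratio, averaged over duplicates, at least 3 SD of the buffer-well ratio, meaning a nonspecific response in receptor-free cells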;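 also: untransfected parental HEK293 lacking MrgX1 used as counterscreen for MrgX1 allosteric activators; fluorescence change taken during the second addition on a kinetic imager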
HEK293 Ca cntr2: MrgX1 activator counter-screen hit in parental HEK293 cells; shares compounds with MrgX1 antagonist; Fluo-4 calcium fluorescence (FDSS); active compounds read high; fluorescence ratio F(max-min)/F0 at 10 µM; actives 8.7% (n = 4,000);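 active = calcium fluorescence ratio at least three times the spread of buffer wells, meaning a non-specific response in parental cells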
* = called active by the depositor; i = inactive; . = no result shown.

SMILES	RGS4 inh	RGS4 act	MrgX1 allo act	MrgX1 ag	MrgX1 antagonist	MrgX1 antag conf	HEK293 Ca flux	HEK293 Ca counter	HEK293 Ca cntr2
Fc1ccc(NC(=S)Nc2cccnc2)cc1	i	i	i	i	i	.	.	.	.
COC(=O)c1ccc(CN2CCC(CO)(Cc3cccc(OC)c3)CC2)cc1	i	i	i	i	i	.	.	.	.
CCCc1c(C(=O)N/N=C/c2cccnc2)nnn1-c1nonc1N	i	i	i	i	i	.	.	.	.
CSc1nnc(NC(=O)c2nc(S(=O)(=O)Cc3ccccc3)ncc2Cl)s1	i	i	i	i	-4.74*	71.1%*	i	i	i
N#Cc1c(N)nc(SCC(=O)NC2CCCCC2)c(C#N)c1-c1ccc(Cl)cc1	i	i	i	i	i	.	.	.	.
Cc1ccc(/C=C/C(=O)Nc2ccc(S(=O)(=O)Nc3ncccn3)cc2)cc1	i	i	i	i	i	.	.	.	.
C=CCn1c(C)nnc1SCC(=O)Nc1oc(C)c2c(C)n[nH]c(=O)c12	i	i	i	i	-5.26*	i	i	i	i
O=C(CNC(=O)c1ccccc1F)OCc1csc(-c2ccccc2)n1	i	i	i	i	-5.03*	i	i	i	i
Cc1ccc(C)c(NC(=O)CN(C)C(=O)c2cccc(S(=O)(=O)N(C)C)c2)c1	i	i	i	i	-4.93*	84.4%*	i	i	i
O=c1cc(-c2ccccc2)nc(SCCOc2ccccc2Cl)[nH]1	i	i	i	i	i	.	.	.	.
CCC(Sc1nc2c(cnn2-c2ccccc2)c(=O)[nH]1)C(=O)OC (stereo unspecified)	i	i	i	i	-5.15*	81.7%*	i	i	i
O=C(Nc1cccc([N+](=O)[O-])c1)C1CCN(C(=O)Cc2ccccc2)CC1	i	i	i	i	i	.	.	.	.
CCc1c(C)nc(SCC(N)=O)c(C#N)c1C	i	i	i	i	-5.65*	i	i	i	i
O=C(Oc1cccc2cccnc12)c1ccco1	i	i	i	i	i	.	.	.	.
COC(=O)CCn1nnc(-c2cccs2)n1	i	i	i	i	-6.85*	74.8%*	i	i	i
Cc1ccc(Cl)cc1N1CCN(C(=O)c2cc3c(=O)[nH]c4ccccc4c3n2C)CC1	i	i	i	i	-13.9*	36.0%*	i	i	i
CCOC(CNC(=O)Cn1nc(C)c2ccccc21)OCC	i	i	i	i	i	.	.	.	.
C=CCn1c(C(C)C)nc2ccccc21	i	i	i	i	-6.72*	i	i	i	i
Cc1ccc2nc(C(O)C(O)c3nc4ccc(C)cc4[nH]3)[nH]c2c1 (stereo unspecified)	i	i	i	i	i	.	.	.	.
CCOC(=O)c1csc(NC(=O)CCSc2ccccc2)n1	i	i	i	i	-5.33*	i	i	i	i
CCOC(=O)N1CCC(NC(=O)CN(C)S(=O)(=O)c2cc3c(cc2Cl)NC(=O)CO3)CC1	i	i	i	i	-5.2*	i	i	i	i
Cc1ccc(N=C2C(=S)N(c3ccc(C)cc3)C(=N)N2/N=C/c2ccc(Cl)cc2)cc1	i	i	i	i	i	.	.	.	.
COc1cccc(C(=O)NCc2cccnc2)c1	i	i	i	i	-5.54*	i	i	i	i
O=C(c1ccc(Br)o1)N1CCN(C23CC4CC(CC(C4)C2)C3)CC1	i	i	i	i	-5.02*	i	i	i	i
COc1ccc(C(=O)c2ccc(Cl)cc2)cc1	i	i	i	i	i	.	.	.	.
SMILES	RGS4 inh	RGS4 act	MrgX1 allo act	MrgX1 ag	MrgX1 antagonist	MrgX1 antag conf	HEK293 Ca flux	HEK293 Ca counter	HEK293 Ca cntr2
COc1cc(NC(=O)Cc2cccs2)cc(OC)c1	i	i	i	i	i	.	.	.	.
O=C(CC1C(=O)NC2CCCCC2N1C(=O)c1ccc(F)cc1)Nc1ccccc1 (stereo unspecified)	i	i	i	i	-4.78*	i	i	i	i
O=S(=O)(Nc1nc2ccccc2nc1Nc1ccc2c(c1)OCCO2)c1cccs1	i	i	i	i	i	.	.	.	.
CN1C(=O)CC(N2CCN(CC(N)=O)CC2)C1=O (stereo unspecified)	i	i	i	i	-5.62*	i	i	i	i
COc1ccc(-c2csc(Nc3ccccc3)n2)cc1	i	i	i	i	i	.	.	.	.
COc1ccc(N=Cc2c(OC)ccc3ccccc23)cc1	i	i	i	i	i	.	.	.	.
CCOC(=O)[C@@H]1[C@H]2COc3ccc(Br)cc3[C@@H]2N2C(=O)N(c3ccc(Br)cc3)C(=O)[C@]12C	i	i	i	i	i	.	.	.	.
COC(=O)c1c[nH]c(=O)c2ccccc12	i	i	i	i	-5.73*	i	i	i	i
COc1ccc2nc(-n3c(C)ccc3C)sc2c1	i	i	i	i	-5.99*	i	i	i	i
CC(C)N1CCc2c(sc(NC(=O)c3ccc4ccccc4c3)c2C(N)=O)C1	i	i	i	i	i	.	.	.	.
COc1cccc(Oc2cn[nH]c2-c2ccc(OCC(=O)NN)cc2O)c1	i	i	i	i	i	.	.	.	.
CN1C(=O)Cc2cc(S(=O)(=O)N3CCN(c4ccccc4F)CC3)ccc21	i	i	i	i	i	.	.	.	.
O=C1NC2(CCCCCC2)Oc2ccccc21	i	i	i	i	i	.	.	.	.
O=C(Nc1ccc(CN2CCOCC2)cc1)c1cc2ccccn2n1	i	i	i	i	-4.86*	i	i	i	i
